# Source: PubChem BioAssay
# M4 PAM – CHRM4 positive allosteric modulation | CHO-K1 hM4/Gqi5, Fluo-8 calcium fluorescence, ACh EC20; 0% = ACh EC20, 100% = maximal ACh | actives 0.4% (n = 360,000) | activation, % at 3 µM;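 active = activation above its plate's cutoff, the mean activation of sample wells plus 3 SD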
# Target sequence (P08173 whole entry, looked up): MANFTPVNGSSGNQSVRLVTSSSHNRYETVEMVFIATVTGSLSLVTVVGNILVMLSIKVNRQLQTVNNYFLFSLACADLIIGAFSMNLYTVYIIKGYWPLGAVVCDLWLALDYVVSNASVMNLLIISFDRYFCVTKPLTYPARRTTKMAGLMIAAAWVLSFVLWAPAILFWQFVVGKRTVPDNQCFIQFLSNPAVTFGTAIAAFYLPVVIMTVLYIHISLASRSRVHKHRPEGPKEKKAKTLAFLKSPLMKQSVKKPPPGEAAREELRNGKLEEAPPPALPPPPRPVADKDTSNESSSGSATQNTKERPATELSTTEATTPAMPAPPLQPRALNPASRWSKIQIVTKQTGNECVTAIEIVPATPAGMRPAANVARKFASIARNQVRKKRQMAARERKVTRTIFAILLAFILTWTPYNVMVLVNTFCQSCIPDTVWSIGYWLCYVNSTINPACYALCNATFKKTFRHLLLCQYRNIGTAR
# CHRM5 antagonist – blocks acetylcholine activation of human M5 receptor | P08912 | CHO-hM5 cells, Fluo-8 calcium fluorescence, ACh EC80 | inhibition, % at 3 µM | actives 0.59% (n = 360,000) | AID 624040;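 active = inhibition above a per-plate cutoff, the mean of that plate's test compounds plus 3 SD, cut at about 27% in these data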
# CHRM4 antagonist – blocks acetylcholine activation of human M4 receptor; P08173; CHO-hM4 cells, ACh EC80, Fluo-8 calcium fluorescence; inhibition, % at 3 µM; actives 0.73% (n = 360,000); AID 624125;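 active = inhibition above its plate's cutoff, the mean inhibition of sample wells plus 3 SD, cut at about 27% in these data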
# M5 ag – CHRM5 agonism in calcium assay. P08912. CHO-K1 hM5 cells, Fluo-8 calcium fluorescence; 0% DMSO wells, 100% maximal acetylcholine response. activation, % at 3 µM. actives 0.19% (n = 360,000). AID 624037;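 active = activation above the run's mean over test compounds plus 3 SD, cut at about 23% in these data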;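 also: signal is peak over basal fluorescence ratio across the kinetic read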
# CHRM5 PAM – potentiates acetylcholine response at human M5 receptor; actives 0.3% (n = 360,000); AID 624038; activation, % at 3 µM; CHO-K1 hM5, Fluo-8 calcium, ACh EC20 PAM; 0% = ACh EC20, 100% = ACh EC100;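 active = activation above the run cutoff, the mean activation of all test compounds plus 3 SD, cut at about 18% in these data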
#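 System – CHO-K1 hM5 cells · Compound – 3 µM, single dose · Incubation – compound preincubation 140 s before EC20 acetylcholine addition · Technique – Fluo-8 calcium fluorescence · Measure – Max/basal fluorescence ratio as % of EC20–EC100 ACh window · Benchmarks – low control EC20 acetylcholine (0%), high control EC100 acetylcholine (100%) · Replication – singlicate, one well per test compound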
# M4 ag – CHRM4 agonism in calcium assay; actives 0.14% (n = 360,000); activation, % at 3 µM; CHO-K1 hM4/Gqi5, Fluo-8 calcium fluorescence; vehicle 0%, full acetylcholine response 100%;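 active = activation above the run mean over all test wells plus 3 SD, cut at about 32% in these data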;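 also: peak over basal fluorescence ratio per well then scaled between controls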
# Hits are given with their value; . = inactive. Rows were chosen to be rich in hits. Some 1.9% of all compounds tested hit in one or more screens of this group.
SMILES,M4 PAM,CHRM5 antagonist,CHRM4 antagonist,M5 ag,CHRM5 PAM,M4 ag
COc1cc(/C=N/NC(=O)c2ccncc2)ccc1Oc1ccc([N+](=O)[O-])cn1,.,.,.,.,18.5,.
CC1(C)Cc2c(ccc3ccccc23)C(NNC(=O)c2cccnc2)=N1,.,.,.,.,.,.
CCC1([N+](=O)[O-])COC(c2ccc(Cl)cc2)OC1 (stereo not drawn),27,.,.,.,.,.
CN(C)/C=N/NC(=O)C1Cc2c(ccc3ccccc23)O1 (stereo not drawn),.,.,.,.,.,.
CCOC(=O)C1Cc2ccccc2C(=O)O1 (stereo not drawn),.,.,.,.,.,.
CN(C)CCOC(c1ccc(Cl)cc1)c1ccccn1 (stereo not drawn),.,.,.,.,.,.
Cc1cccc(-n2c(SCC(=O)N3CC(=O)Nc4ccccc43)nc3ccccc3c2=O)c1,.,.,.,.,.,.
Cc1ccc(C)c(N2CCN(C(=O)Cn3c(=O)oc4cc(S(=O)(=O)N5CCCC5)ccc43)CC2)c1,.,.,.,.,.,.
O=C(Cn1c(=S)[nH]c2ccccc2c1=O)N1CCN(c2ccc(F)cc2)CC1,.,.,.,.,.,.
COc1ccc(/C=C(/NC(=O)c2ccco2)C(=O)Nc2cccc(C(=O)O)c2)cc1,.,.,.,.,.,.
CC1(C)Cc2c(sc3nnn(Cc4ccc(Cl)cc4)c(=O)c23)CO1,.,.,.,.,.,.
CCOc1cc(/C=C/C(=O)c2ccc(OC)c(CN3CCOCC3)c2)cc(Br)c1O,.,.,.,.,.,33
O=C(NCc1nnc(SC/C=C/c2ccccc2)o1)c1ccco1,.,.,.,.,.,.
COc1ccccc1/C=C/C=NC1C(=O)N(c2ccccc2)[N+](C)=C1C (stereo not drawn),.,.,.,.,.,.
COC(C[C@@H]1O[C@H]1C(=O)COCc1ccccc1)OC,25,.,.,.,.,.
N=c1sc2ccccc2n1-c1ccccc1,.,27.2,.,.,.,.
Cc1cccc2c1N(CCOc1ccc(C(C)(C)C)cc1)C(=O)C2=O,.,.,.,26.6,.,.
CC(C)CC(=O)Nc1nc2ccc(S(=O)(=O)N3CCOCC3)cc2s1,.,.,.,.,19.1,.
CCOC(=O)N1CCC(NC(=O)c2cc3c(-c4cccc(OC)c4)nn(C)c3s2)CC1,19,.,.,.,.,.
O=C(Nc1cccc(C(F)(F)F)c1)C(=O)N1CCCCC1,.,.,.,.,20,.
COc1ccc(/C=C2\CCc3c2nc2ccccc2c3C(=O)O)cc1OC,.,.,.,.,.,.
CCN(CC)c1ccc(NC(=S)NC(=O)c2cccs2)cc1,.,.,.,.,.,.
CCc1ccc(C(=O)Nc2ccc3c(c2)n(C)c(=O)n3C)cc1,.,.,.,.,24,.
Nc1ncn(C(=O)c2ccco2)n1,.,.,.,.,.,.
COc1ccc(-c2noc(CCC(=O)NCC3CCCO3)n2)cc1OC (stereo not drawn),.,.,27.2,.,.,.
CCCOc1cc(N(CC)CC)ccc1/C=C(/C#N)c1nc2ccc(C)cc2[nH]1,.,56,45,39,.,.
Cc1cccc(C)c1NC(=O)CS(=O)CC(=O)Nc1ccc(F)cc1F (stereo not drawn),.,.,.,.,.,.
N#Cc1ccc(C(=O)Nc2nnc(-c3cccs3)o2)cc1,.,.,.,.,.,.
